# Laboratory results from ChEMBL document CHEMBL4732120, “Discovery of novel PARP/PI3K dual inhibitors with high efficiency against BRCA-proficient triple negative breast cancer” (Eur J Med Chem, 2021).
# What was measured:
# [1] = test system: MDA-MB-468; assay: Induction of apoptosis in human MDA-MB-468 cells assessed as viable cells at 1 uM measured after 72 hrs by Annexin V-FITC/propidium iodide staining based flow cytometry (reference value: 95.2%); assay type: functional; details: read-out: Activity
# [2] = Toxicity in Sprague-Dawley rat assessed as death at 1000 mg/kg, po administered as single dose; assay type: organism-based; details: in vivo
# Method in brief: (§1)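 Sprague-Dawley rats, n = 6 (3 male, 3 female), given a single oral dose of 1000 mg/kg. Deaths and body-weight change were recorded to estimate the maximum tolerated dose.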
# [3] = target: Phosphatidylinositol 4,5-bisphosphate 3-kinase catalytic subunit gamma isoform (Homo sapiens, UniProt P48736); assay: Inhibition of PI3Kgamma (unknown origin)
# Sequence of Phosphatidylinositol 4,5-bisphosphate 3-kinase catalytic subunit gamma isoform (P48736 whole entry, canonical isoform): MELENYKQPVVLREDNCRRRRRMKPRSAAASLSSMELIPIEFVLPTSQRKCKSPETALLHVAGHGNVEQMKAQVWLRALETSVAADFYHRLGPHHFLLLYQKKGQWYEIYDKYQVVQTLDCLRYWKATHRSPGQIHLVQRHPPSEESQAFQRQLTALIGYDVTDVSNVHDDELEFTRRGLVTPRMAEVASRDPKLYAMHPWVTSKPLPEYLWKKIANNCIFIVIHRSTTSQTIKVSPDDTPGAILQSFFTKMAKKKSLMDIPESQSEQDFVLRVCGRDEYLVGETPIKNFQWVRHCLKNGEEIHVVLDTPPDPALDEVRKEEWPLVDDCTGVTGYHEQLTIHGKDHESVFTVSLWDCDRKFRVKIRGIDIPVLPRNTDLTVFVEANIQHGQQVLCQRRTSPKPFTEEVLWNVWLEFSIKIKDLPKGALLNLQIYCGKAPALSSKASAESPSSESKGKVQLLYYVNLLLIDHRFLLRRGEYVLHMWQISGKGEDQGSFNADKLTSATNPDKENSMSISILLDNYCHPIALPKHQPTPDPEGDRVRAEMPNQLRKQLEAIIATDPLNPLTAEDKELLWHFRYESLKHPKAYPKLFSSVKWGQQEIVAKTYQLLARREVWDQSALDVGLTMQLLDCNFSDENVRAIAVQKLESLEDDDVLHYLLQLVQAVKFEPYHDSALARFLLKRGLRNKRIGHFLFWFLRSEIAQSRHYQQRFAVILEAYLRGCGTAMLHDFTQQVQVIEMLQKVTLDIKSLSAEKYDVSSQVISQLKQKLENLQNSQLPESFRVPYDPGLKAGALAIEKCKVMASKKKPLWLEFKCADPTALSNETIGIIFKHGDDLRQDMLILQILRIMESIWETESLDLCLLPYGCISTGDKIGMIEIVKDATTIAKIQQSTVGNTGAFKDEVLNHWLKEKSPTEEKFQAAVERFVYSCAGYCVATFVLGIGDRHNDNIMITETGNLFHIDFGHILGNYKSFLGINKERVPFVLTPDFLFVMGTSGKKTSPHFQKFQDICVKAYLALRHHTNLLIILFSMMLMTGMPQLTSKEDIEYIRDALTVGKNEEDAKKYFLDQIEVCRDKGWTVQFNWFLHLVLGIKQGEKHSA
# [4] = Toxicity in MDA-MB-468 cells xenografted BALB/c mouse assessed as change in body weight at 50 mg/kg, ip administered every two days for 34 days measured at 2 days interval during compound dosing; details: in vivo, 816 h
# [5] = test system: MDA-MB-468; assay: Induction of apoptosis in human MDA-MB-468 cells assessed as necrotic cells at 1 uM measured after 72 hrs by Annexin V-FITC/propidium iodide staining based flow cytometry (reference value: 0.13%); assay type: functional
# [6] = target: Phosphatidylinositol 4,5-bisphosphate 3-kinase catalytic subunit beta isoform (Homo sapiens, UniProt P42338); assay: Inhibition of PI3Kbeta (unknown origin)
# Sequence of Phosphatidylinositol 4,5-bisphosphate 3-kinase catalytic subunit beta isoform (P42338 whole entry, canonical isoform): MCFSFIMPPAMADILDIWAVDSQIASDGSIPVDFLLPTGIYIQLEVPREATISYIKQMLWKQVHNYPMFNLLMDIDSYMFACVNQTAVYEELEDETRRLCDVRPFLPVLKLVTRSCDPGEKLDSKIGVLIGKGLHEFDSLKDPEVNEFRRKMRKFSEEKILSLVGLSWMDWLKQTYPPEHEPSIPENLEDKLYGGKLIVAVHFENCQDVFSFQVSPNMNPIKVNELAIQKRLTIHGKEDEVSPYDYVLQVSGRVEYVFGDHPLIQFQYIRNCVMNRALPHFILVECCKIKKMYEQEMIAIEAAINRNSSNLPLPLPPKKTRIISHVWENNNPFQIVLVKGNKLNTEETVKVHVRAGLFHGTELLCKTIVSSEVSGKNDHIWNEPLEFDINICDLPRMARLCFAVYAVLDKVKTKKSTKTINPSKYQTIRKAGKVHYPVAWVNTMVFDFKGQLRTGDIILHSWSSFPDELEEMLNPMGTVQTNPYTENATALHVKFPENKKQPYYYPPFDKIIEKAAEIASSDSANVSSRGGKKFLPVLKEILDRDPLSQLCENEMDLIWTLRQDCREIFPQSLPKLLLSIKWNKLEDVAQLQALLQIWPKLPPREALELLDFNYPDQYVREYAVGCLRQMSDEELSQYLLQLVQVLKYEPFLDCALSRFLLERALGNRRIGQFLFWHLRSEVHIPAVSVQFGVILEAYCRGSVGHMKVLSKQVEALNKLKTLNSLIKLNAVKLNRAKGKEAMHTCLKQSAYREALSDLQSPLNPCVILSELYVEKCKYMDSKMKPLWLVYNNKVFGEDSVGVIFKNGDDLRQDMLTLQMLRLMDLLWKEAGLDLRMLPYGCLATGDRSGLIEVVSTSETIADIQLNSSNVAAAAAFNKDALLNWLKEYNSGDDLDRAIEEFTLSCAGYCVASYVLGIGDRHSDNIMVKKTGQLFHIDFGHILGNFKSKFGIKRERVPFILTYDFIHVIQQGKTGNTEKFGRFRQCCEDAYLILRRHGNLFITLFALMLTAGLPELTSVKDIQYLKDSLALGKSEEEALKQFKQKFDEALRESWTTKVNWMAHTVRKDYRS
# [7] = test system: MDA-MB-468; assay: Antiproliferative activity against human MDA-MB-468 cells measured after 7 days by Celltiter-glo assay; assay type: functional, cell-based; details: MDA-MB-468, 168 h
# Method in brief: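 MDA-MB-468 cells grown in RPMI1640 with 10% FBS at 37 °C, 5% CO2. Seeded the day before dosing, grown 12 h, then exposed to a range of concentrations for 7 days. Viability read by CellTiter-Glo luminescence after 10 min at room temperature. Inhibition % = (1 − (RLU cpd − blank)/(RLU DMSO − blank)) × 100. IC50 from nonlinear regression of normalized dose-response.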
# [8] = target: T1, Phosphatidylinositol 4,5-bisphosphate 3-kinase catalytic subunit delta isoform (Homo sapiens, UniProt O00329); assay: Inhibition of PI3Kdelta (unknown origin)
# T1 sequence (O00329 whole entry): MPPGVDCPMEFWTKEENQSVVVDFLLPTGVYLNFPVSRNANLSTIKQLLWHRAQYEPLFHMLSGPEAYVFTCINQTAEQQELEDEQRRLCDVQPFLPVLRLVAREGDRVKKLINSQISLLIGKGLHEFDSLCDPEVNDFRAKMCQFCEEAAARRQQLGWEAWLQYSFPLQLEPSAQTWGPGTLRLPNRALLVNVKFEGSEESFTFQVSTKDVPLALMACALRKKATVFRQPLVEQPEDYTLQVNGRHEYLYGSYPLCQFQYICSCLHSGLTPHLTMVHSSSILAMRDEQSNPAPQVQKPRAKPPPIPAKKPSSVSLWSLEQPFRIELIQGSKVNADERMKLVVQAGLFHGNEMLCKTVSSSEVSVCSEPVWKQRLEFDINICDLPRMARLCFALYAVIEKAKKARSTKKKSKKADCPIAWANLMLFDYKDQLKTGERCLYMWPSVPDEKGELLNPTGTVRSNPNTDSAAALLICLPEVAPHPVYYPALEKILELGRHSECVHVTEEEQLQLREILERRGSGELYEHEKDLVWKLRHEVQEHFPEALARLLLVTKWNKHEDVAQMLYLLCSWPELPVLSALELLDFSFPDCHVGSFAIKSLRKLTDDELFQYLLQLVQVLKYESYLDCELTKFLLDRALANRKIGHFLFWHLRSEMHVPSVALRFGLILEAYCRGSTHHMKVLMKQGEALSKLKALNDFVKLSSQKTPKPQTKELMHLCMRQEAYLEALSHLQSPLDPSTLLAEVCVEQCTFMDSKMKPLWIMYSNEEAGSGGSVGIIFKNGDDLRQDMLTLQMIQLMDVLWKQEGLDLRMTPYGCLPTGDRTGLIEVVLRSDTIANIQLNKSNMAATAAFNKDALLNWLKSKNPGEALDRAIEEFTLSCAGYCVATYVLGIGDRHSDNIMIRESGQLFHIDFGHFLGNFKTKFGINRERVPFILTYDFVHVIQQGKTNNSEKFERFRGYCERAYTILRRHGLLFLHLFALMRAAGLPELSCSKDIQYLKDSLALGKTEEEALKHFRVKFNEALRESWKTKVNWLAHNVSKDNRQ
# [9] = target: Phosphatidylinositol 4,5-bisphosphate 3-kinase catalytic subunit alpha isoform (Homo sapiens, UniProt P42336); assay: Inhibition of PI3Kalpha (unknown origin)
# Sequence of Phosphatidylinositol 4,5-bisphosphate 3-kinase catalytic subunit alpha isoform (P42336 whole entry, canonical isoform): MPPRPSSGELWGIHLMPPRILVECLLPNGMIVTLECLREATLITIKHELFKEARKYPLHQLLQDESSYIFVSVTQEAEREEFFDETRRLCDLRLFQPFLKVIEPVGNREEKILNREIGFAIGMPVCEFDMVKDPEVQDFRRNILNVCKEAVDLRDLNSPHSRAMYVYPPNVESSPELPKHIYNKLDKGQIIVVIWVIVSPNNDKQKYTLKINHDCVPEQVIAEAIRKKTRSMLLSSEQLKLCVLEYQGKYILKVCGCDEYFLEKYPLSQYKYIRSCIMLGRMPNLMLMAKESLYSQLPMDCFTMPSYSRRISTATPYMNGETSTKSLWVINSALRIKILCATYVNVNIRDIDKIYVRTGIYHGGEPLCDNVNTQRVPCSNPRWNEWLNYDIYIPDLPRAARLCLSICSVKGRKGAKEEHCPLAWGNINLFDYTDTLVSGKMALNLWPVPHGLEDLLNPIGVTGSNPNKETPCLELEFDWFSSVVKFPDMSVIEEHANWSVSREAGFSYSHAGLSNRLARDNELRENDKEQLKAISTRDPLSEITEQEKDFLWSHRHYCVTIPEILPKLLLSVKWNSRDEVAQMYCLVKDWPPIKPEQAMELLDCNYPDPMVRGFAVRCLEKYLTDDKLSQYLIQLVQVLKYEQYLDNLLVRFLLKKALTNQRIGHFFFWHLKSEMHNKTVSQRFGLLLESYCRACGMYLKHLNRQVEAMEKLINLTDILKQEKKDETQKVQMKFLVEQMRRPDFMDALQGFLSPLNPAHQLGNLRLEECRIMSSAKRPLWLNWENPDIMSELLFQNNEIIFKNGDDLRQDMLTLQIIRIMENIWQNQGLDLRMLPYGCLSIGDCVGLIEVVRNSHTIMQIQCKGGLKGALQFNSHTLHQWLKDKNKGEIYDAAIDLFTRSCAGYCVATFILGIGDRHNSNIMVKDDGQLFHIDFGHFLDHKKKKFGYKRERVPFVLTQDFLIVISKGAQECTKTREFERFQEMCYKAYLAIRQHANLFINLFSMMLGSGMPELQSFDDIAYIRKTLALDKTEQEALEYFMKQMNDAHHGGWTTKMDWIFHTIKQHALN
# Method in brief: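 PARP-1 and PI3Kα enzyme inhibition. IC50 taken from dose-response curves and given as mean ± SD of three independent experiments.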
# [10] = Toxicity in Sprague-Dawley rat administered as single oral dose; details: in vivo; method in brief: as §1
# [11] = Elimination half life in monkey liver microsomes measured after 1 hr; assay type: ADME, Macaca mulatta, Microsome; details: rhesus monkey, read-out: beta t1/2
# Method in brief: (§2)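 Compound incubated 1 h with mouse, rat, dog, monkey or human liver microsomes. Derived values were the elimination rate constant k, the elimination half-life T1/2 and the intrinsic clearance CLint.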
# [12] = Intrinsic clearance in monkey liver microsomes measured after 1 hr; assay type: ADME, Macaca mulatta, Microsome; details: rhesus monkey, read-out: CLH; method in brief: as §2
# [13] = Toxicity in Sprague-Dawley rat assessed as change in body weight at 1000 mg/kg, po administered as single dose measured on day 4 (reference value: 280 +/- 12 g); assay type: organism-based; details: in vivo, 96 h, time 4 day
# [14] = Elimination rate constant in dog liver microsomes measured after 1 hr; assay type: ADME, Canis lupus familiaris, Microsome; method in brief: as §2
# [15] = Elimination half life in mouse liver microsomes measured after 1 hr; assay type: ADME, Microsome; details: read-out: beta t1/2; method in brief: as §2
# [16] = Intrinsic clearance in human liver microsomes measured after 1 hr; assay type: ADME, Microsome; details: read-out: CLH; method in brief: as §2
# [17] = test system: MDA-MB-468; assay: Induction of apoptosis in human MDA-MB-468 cells assessed as late apoptotic cells at 1 uM measured after 72 hrs by Annexin V-FITC/propidium iodide staining based flow cytometry (reference value: 0.78%); assay type: functional
# [18] = Elimination half life in dog liver microsomes measured after 1 hr; assay type: ADME, Canis lupus familiaris, Microsome; details: read-out: beta t1/2; method in brief: as §2
# [19] = Toxicity in Sprague-Dawley rat assessed as change in body weight at 1000 mg/kg, po administered as single dose measured during adaptation period (reference value: 258 +/- 13 g); assay type: organism-based; details: in vivo
# [20] = target: Voltage-gated inwardly rectifying potassium channel KCNH2 (Homo sapiens, UniProt Q12809); assay: Inhibition of human ERG
# Sequence of Voltage-gated inwardly rectifying potassium channel KCNH2 (Q12809 whole entry): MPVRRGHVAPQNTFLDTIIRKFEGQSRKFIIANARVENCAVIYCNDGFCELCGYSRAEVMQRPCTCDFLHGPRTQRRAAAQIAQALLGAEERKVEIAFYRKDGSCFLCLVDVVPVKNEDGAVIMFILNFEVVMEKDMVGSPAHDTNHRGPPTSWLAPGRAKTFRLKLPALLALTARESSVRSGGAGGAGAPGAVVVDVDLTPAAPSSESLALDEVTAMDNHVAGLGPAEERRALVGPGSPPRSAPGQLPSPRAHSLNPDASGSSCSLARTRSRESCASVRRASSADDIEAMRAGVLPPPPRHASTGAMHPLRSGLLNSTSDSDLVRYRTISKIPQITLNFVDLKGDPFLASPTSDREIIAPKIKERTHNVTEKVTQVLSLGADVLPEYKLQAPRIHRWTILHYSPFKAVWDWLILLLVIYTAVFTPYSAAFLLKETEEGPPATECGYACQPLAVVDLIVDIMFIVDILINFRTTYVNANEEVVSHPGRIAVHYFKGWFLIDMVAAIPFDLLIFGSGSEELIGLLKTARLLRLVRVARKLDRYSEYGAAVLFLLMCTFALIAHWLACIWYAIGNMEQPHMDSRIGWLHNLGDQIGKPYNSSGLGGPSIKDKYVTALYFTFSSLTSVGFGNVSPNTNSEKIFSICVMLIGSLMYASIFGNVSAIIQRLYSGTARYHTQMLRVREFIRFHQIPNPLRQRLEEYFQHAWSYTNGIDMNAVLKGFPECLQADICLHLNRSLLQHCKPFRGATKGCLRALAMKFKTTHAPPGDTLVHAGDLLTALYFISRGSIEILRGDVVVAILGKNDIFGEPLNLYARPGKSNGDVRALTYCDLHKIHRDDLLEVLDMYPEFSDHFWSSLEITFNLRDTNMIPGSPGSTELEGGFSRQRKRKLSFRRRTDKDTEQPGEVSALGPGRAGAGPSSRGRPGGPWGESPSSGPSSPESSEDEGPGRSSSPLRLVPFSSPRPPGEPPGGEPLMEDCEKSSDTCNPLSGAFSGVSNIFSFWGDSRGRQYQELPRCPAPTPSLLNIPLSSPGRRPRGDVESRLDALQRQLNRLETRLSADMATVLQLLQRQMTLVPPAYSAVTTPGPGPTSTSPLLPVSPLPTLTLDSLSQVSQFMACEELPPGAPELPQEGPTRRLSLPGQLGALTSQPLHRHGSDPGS
# [21] = Elimination rate constant in monkey liver microsomes measured after 1 hr; assay type: ADME, Macaca mulatta, Microsome; details: rhesus monkey; method in brief: as §2
# [22] = Elimination rate constant in mouse liver microsomes measured after 1 hr; assay type: ADME, Microsome; method in brief: as §2
# [23] = Apparent permeability across basolateral to apical side in human Caco2 cells assessed as drug recovery at 5 uM measured after 120 mins; assay type: ADME, cell-based; details: Caco-2, read-out: Drug recovery
# Method in brief: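 Bidirectional permeability run, apical-to-basolateral and basolateral-to-apical. Test compound at 5 µM, incubated 120 min. Papp (10^-6 cm/s), recovery (%) and efflux ratio reported as the mean of two experiments.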
# [24] = Toxicity in Sprague-Dawley rat assessed as change in body weight at 1000 mg/kg, po administered as single dose measured on day 7 (reference value: 298 +/- 14 g); assay type: organism-based; details: in vivo, 168 h, time 7 day
structure (smiles),measurement,setting,value
NC(=O)c1cccc2cc(C(=O)N3CCN(c4nc(-c5cnc(NC(=O)CN6CCOCC6)cc5C(F)(F)F)nc(N5CCOCC5)n4)CC3)oc12,viability at 1 µM,[1],67.2%
same,Activity,[2],Non-Toxic
same,IC50,[3],1100 nM
same,Activity,[4],Non-Toxic
same,Activity,[5],3.47%
same,IC50,[6],376 nM
same,IC50,[7],1400 nM
same,IC50,[8],197 nM
same,IC50,[9],64 nM
same,MTD,[10],> 1000 mg/kg
same,half-life,[11],59.1 min
same,microsomal CLint,[12],30.7 µL/min/mg
same,Activity,[13],272 g
same,k el at 1 h,[14],0.000245 s⁻¹
same,half-life,[15],17.4 min
same,microsomal CLint,[16],14.7 µL/min/mg
same,Activity,[17],13.5%
same,half-life,[18],47.3 min
same,Activity,[19],256 g
same,IC50,[20],29400 nM
same,k el at 1 h,[21],0.000255 s⁻¹
same,k el at 1 h,[22],0.000663 s⁻¹
same,"recovery at 2 h, 5 µM",[23],99.9%
same,Activity,[24],281 g
